Assay results taken from ChEMBL document CHEMBL4368867 (Medchemcomm, 2018).

Assays:
[1] = molecular target: Carbonic anhydrase 9 (Homo sapiens, UniProt Q16790); experiment: Inhibition of human carbonic anhydrase-9 incubated for 15 mins prior to testing by stopped-flow CO2 hydration assay
[2] = molecular target: Carbonic anhydrase 1 (Homo sapiens, UniProt P00915); experiment: Inhibition of human erythrocyte carbonic anhydrase-1 incubated for 15 mins prior to testing by stopped-flow CO2 hydration assay
[3] = species: Homo sapiens; experiment: Selectivity ratio of IC50 for recombinant human carbonic anhydrase-2 expressed in Escherichia coli to IC50 for human carbonic anhydrase-9
Method in brief: (§1)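 Ratio of the CA I or CA II IC50 to the CA IX IC50. hCA IX was purified recombinant protein; CA I and CA II were commercial. Enzyme levels were 50 ng µL−1 for CA I, 1 ng µL−1 for CA II and 3 ng µL−1 for CA IX. Inhibitor in DMSO was preincubated with enzyme for 15 min. Activity was read as stopped-flow CO2 hydration or initial 4-nitrophenyl acetate hydrolysis rates. Triplicates per concentration, mean reported.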

[4] = species: Homo sapiens; experiment: Selectivity ratio of IC50 for human erythrocyte carbonic anhydrase-1 to IC50 for human carbonic anhydrase-9; method in brief: as §1
[5] = molecular target: Carbonic anhydrase 2 (Homo sapiens, UniProt P00918); experiment: Inhibition of recombinant human carbonic anhydrase-2 expressed in Escherichia coli incubated for 15 mins prior to testing by stopped-flow CO2 hydration assay

Chain of Carbonic anhydrase 1 (P00915 whole entry): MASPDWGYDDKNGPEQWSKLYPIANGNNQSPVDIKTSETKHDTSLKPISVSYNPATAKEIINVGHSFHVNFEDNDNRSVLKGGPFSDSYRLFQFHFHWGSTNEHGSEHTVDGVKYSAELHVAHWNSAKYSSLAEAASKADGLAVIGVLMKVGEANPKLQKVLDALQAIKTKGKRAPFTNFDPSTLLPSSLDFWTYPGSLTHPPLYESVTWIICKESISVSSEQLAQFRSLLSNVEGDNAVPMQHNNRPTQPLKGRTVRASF

Row | IC50 [1] [nM] | IC50 [2] [nM] | Ratio IC50 [3] | Ratio IC50 [4] | IC50 [5] [nM] | Structure (SMILES)
1 | 4.42 | 1340 | 215 | 304 | 950 | NS(=O)(=O)c1cccc(NC(=S)NC(=O)c2ccc(Cl)cc2Cl)c1
2 | 19 | 773 | 14.6 | 40.7 | 277 | NS(=O)(=O)c1cccc(NC(=S)NC(=O)c2ccccc2Cl)c1
3 | 3.42 | 661 | 6.68 | 193 | 22.9 | NS(=O)(=O)c1ccc(NC(=S)NC(=O)c2ccccc2Cl)cc1
4 | 0.3 | 267 | 6.97 | 889 | 2.09 | COc1ccccc1C(=O)NC(=S)Nc1ccc(S(N)(=O)=O)cc1
5 | 42.2 | 1540 | 5.67 | 36.5 | 240 | NS(=O)(=O)c1cccc(NC(=S)NC(=O)c2ccc(Cl)cc2)c1
6 | 25.7 | 867 | 6.47 | 33.7 | 167 | NS(=O)(=O)c1cccc(NC(=S)NC(=O)c2ccccc2)c1
7 | 4.14 | 423 | 3.13 | 102 | 12.9 | NS(=O)(=O)c1ccc(NC(=S)NC(=O)c2ccc(Cl)cc2)cc1
8 | 0.47 | 694 | 54.4 | 1480 | 25.6 | COc1ccc(C(=O)NC(=S)Nc2ccc(S(N)(=O)=O)cc2)cc1
9 | 54.3 | 44.4 | 0.38 | 0.82 | 20.7 | COc1ccccc1C(=O)NC(=S)Nc1cccc(S(N)(=O)=O)c1
10 | 25.5 | 665 | 35.6 | 26.1 | 908 | COc1ccc(C(=O)NC(=S)Nc2cccc(S(N)(=O)=O)c2)cc1
11 | > 104 | 60.5 | – | – | 142 | NS(=O)(=O)c1cccc(NC(=S)NC(=O)c2ccc([N+](=O)[O-])cc2)c1
12 | 0.12 | 632 | 98.5 | 5270 | 11.8 | NS(=O)(=O)c1ccc(NC(=S)NC(=O)c2ccc(Cl)cc2Cl)cc1
13 | 0.48 | 504 | 1560 | 1050 | 749 | NS(=O)(=O)c1ccc(NC(=S)NC(=O)c2ccc([N+](=O)[O-])cc2)cc1
